Biofilm kill mix: mixtures killing C. albicans biofilm | 120,000 compounds, 0.02% hits | C. albicans biofilm persisters + clotrimazole, fluorescence viability; primary screen in compound mixtures of four per well | inhibition, % at 7.6 µM | AID 1242;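 active = inhibition above 30.3% in the primary screen of four-compound pools, then above 30% when the compound was retested; inconclusive = passed the primary limit but could not be retested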;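 also: compounds exposed to preformed 24 h biofilms for 48 h; 0% = untreated biofilm control and 100% = clotrimazole plus chlorhexidine kill blank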
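Incubation: 24 h biofilm formation, then 48 h compound exposure, 37 °C | Material: C. albicans biofilms | Buffer or medium: RPMI/MOPS medium, pH 7.0 | Measured by: 2-h Alamar Blue fluorescence, 535/590 nm excitation/emission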
ROMK mod: human ROMK K+ channel modulation, primary screen. Tet-inducible ROMK, thallium flux fluorescence; actives lie on both sides. B-score at 10 µM. 130,000 compounds, 2% hits. AID 1918;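 active = signal ratio slope over the read window, or its plate-corrected B-score, at least 3 SD from the plate mean, either direction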;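 also: B-score of the F/F0 ratio slope over 7 to 12 s after thallium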
Target sequence (P48048 whole entry, looked up): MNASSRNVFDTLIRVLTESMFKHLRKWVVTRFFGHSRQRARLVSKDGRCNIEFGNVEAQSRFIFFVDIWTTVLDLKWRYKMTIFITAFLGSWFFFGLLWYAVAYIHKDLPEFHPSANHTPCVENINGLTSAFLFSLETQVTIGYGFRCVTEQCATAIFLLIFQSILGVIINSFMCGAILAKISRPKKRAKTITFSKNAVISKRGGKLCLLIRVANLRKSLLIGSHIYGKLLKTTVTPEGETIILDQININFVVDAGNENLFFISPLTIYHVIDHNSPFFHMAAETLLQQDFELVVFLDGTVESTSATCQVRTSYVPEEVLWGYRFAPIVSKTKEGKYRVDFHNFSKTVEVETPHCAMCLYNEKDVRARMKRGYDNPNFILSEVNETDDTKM
Pf gamet viab: P. falciparum stage V gametocyte viability inhibition; inhibition, % at 10.9 µM; P. falciparum stage V gametocytes, ATP luminescence, 24 h; 150,000 compounds, 0.065% hits; AID 743093;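 active = inhibition above the mean plus 3 SD of compounds within the control limits, set per campaign, cut at about 38% in these data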;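 also: 0% = DMSO wells and 100% = medium only without gametocytes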
ROMK hit retest: human ROMK channel modulation, retest confirmation; ROMK thallium flux, fluorescence ratio; stronger effect = lower value; AID 1917; shares compounds with ROMK mod; 3,000 compounds, 54% hits; normalized thallium flux (F/F0 slope) at 10 µM;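 active = Flux at 10 µM at least 3 SD below or above vehicle control mean in one or both replicates; inconclusive = no clear call, values can overlap the other calls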
The depositor's hits bear a star; ? = inconclusive; nt = not tested or not shown. The full list was thinned out, with hits kept by preference.

SMILES | Biofilm kill mix | ROMK mod | Pf gamet viab | ROMK hit retest
CCOc1cc(CNc2ccc(N3CCCC3)cc2)cc(Cl)c1OC | 18 | 1.1 | -5 | nt
CCN1C=C(Cc2ccc(OC)cc2)C2=C(C1)C(c1ccc(OC)cc1)C(C#N)=C(N)O2 (centres undefined) | nt | nt | -21 | ?
COc1cccc(OCCn2cccc2/C=C2/C(=N)N3OC(C)=CC3=NC2=O)c1 | 15 | -3.3* | 12 | 0.077
CC1(C)Cc2c(sc3ncnc(NN)c23)CO1 | nt | nt | 5 | nt
Cc1ccc(SC(C)c2nc(-c3ccncc3)no2)cc1 (centres undefined) | nt | -3.1* | nt | 0.067*
CC(C)CC(=O)Nc1ccc(S(=O)(=O)Nc2nccs2)cc1 | nt | nt | -4 | nt
COC(=O)c1ccccc1NC(=O)c1ccc(NS(C)(=O)=O)cc1 | nt | -0.98 | nt | nt
COC(=O)[C@@]1(Cc2ccc(OC)cc2)[C@@H]2C(=CC(=O)[C@H]2CC(=O)C(=O)N(C)C)CN1C(=O)c1ccccc1 | 10 | -2.4 | -31 | nt
Cn1cccc1/C=C1\CC(C(C)(C)C)C/C(=C\c2cccn2C)C1=O (centres undefined) | nt | -3.6* | nt | 0.04*
CCN1CCN(CCNC(=O)c2ccc(/C=C3/Sc4ccccc4N(Cc4ccccc4C)C3=O)cc2)CC1 | 17 | -3.6* | -4 | 0.078
O=C1c2ccccc2C(=O)N1CCCn1c(=O)oc2ccccc21 | nt | 0.79* | -8 | 0.08
COc1ccc(/C=C/C(=O)c2ccccc2)c(OC)c1 | -9 | -0.063 | nt | nt
O=c1nc(-c2ccccc2)c2cc(SC(F)F)ccc2[nH]1 | nt | nt | -1 | nt
C[C@H](NC(=O)OCc1ccccc1)C(=O)NNC(=O)[C@H](Cc1ccccc1)NC(=O)OC(C)(C)C | 18 | nt | -9 | nt
CN(C)CCn1c(=N)n(CC(O)c2ccc(Cl)c(Cl)c2)c2ccccc21 (centres undefined) | 19 | -0.9 | nt | nt
O=C(COc1ccccc1Br)NC1CCCC1 | 12 | nt | -12 | 0.069*
COCCN(C(=O)c1snc(C(N)=O)c1N)C(C(=O)NC1CCCCC1)c1ccc(N(C)C)cc1 (centres undefined) | nt | nt | 16 | nt
COc1cc2ccccc2cc1C(=O)Nc1ccc(O)cc1 | nt | nt | -13 | nt
COc1ccc(/C=C2\SC(=S)N(CCCC(=O)Nc3ccccn3)C2=O)cc1OC | 15 | nt | nt | nt
CCOC(=O)Cn1cc(/C=N/NC(=O)c2cc3ccccc3o2)c2ccccc21 | 4 | nt | -20 | 0.075
NC1=NC[C@@H](Cc2ccc(O)cc2)N1CCc1cc(C(F)(F)F)cc(C(F)(F)F)c1 | 17 | nt | 10 | nt
CN1CCN(c2oc(-c3ccco3)nc2S(=O)(=O)c2ccccc2)CC1 | nt | nt | 12 | nt
CCOC(=O)N1CCC(Nc2c(NCCCN3CCN(C4CCCCC4)CC3)c(=O)c2=O)CC1 | 9 | 0.94 | -6 | nt
Cc1ccc2c(N)c(C#N)sc2n1 | nt | 3.4* | nt | 0.081
Cc1c(N=C2N=C(NC(=O)Nc3ccc(Cl)cc3)c3ccccc32)c(=O)n(-c2ccccc2)n1C | 11 | -3.9* | -2 | 0.06*
SMILES | Biofilm kill mix | ROMK mod | Pf gamet viab | ROMK hit retest
O=C(NC1CCCCC1)[C@H](CSCc1ccccc1)N1Cc2ccccc2C1=O | 2 | -3.4* | nt | ?
CCOC(=O)CCCCCC(=O)Nc1ccc2c(c1)CC(=O)N([C@H](C)CO)C[C@H](C)[C@H](CN(C)S(=O)(=O)c1ccc(OC)cc1)O2 | nt | nt | -4 | nt
O=[N+]([O-])c1cc(-c2ncccn2)c([N+](=O)[O-])s1 | 12 | -1.2 | -17 | 0.06*
CCOC(=O)C1(Cc2ccccc2)C(=O)N(CCCN(C)C)c2ccccc21 (centres undefined) | nt | nt | 9 | nt
CCOC(OCC)c1cn(Cc2ccc(C(=O)c3ccccc3)cc2)nn1 | nt | nt | 2 | nt
Cc1cc(Cl)ccc1OC(C)C(=O)Nc1ccccc1N1CCOCC1 (centres undefined) | nt | nt | nt | ?
O=S(=O)(Cc1ccccc1Cl)NCc1ccccc1 | 9 | -0.033 | 16 | nt
COc1cccc(C(=O)N2CCCN(C)CC2)c1OC | nt | nt | 19 | nt
C=CCON1C(=O)C(=O)N(OCC=C)[C@H]2CCCC[C@H]21 | 21 | nt | 2 | nt
Cc1cccn2c(=O)c3cc(C#N)c(=NC(=O)c4ccncc4)n(CCCOC(C)C)c3nc12 | nt | -4.3* | nt | 0.049*
O=C(N1CCN(c2ccc(F)cc2)CC1)C1(c2cccs2)CCOCC1 | 12 | nt | -13 | nt
CC(C)CN(Cc1cc(=O)oc2cc(-c3ccccc3)c(O)cc12)CC(C)C | 8 | nt | 4 | nt
O=C(CSc1nnc(Cc2cccs2)n1Cc1ccco1)Nc1ccc(Cl)cc1Cl | nt | -2.9 | -1 | nt
N#CC(C#N)=CNc1cccnc1 | 12 | nt | -11 | nt
Cc1c(C(=O)Nc2ccc(N3CCOCC3)cc2)oc2ccccc12 | nt | nt | 6 | nt
Cc1ccccc1C(=O)NNC(=S)NC(=O)COc1ccccc1 | nt | 1.8 | nt | nt
CC(=O)c1ccc(NC(=O)CN2CCCC2)cc1 | nt | nt | -3 | nt
C/C(N)=C(/C#N)C(=O)CSc1nnc(-c2ccccc2)n1C | 11 | nt | -23 | nt
COc1ccc2sc(-c3ccc(SC)cc3)c(-c3ccc(O)cc3)c2c1 | nt | nt | -25 | nt
COC(=O)[C@@]1(Cc2ccc(F)cc2)[C@H]2c3cc(C(=O)N(C)C)n(Cc4ccc(OC)c(OC)c4)c3C[C@H]2CN1C(=O)c1ccccc1 | 13 | -3.5* | nt | 0.057*
Oc1ccc(Br)cc1C=Nc1ccc2c3c(cccc13)CC2 | 15 | -0.067 | -17 | nt
N#CC1=C(N)C(C#N)(C#N)C(c2cccnc2)C2COCC=C12 (centres undefined) | nt | -6.1* | nt | 0.057*
COc1ccc(-n2c(SCc3cccnc3)nc3c(c2=O)SCC3)cc1OC | 14 | -0.47 | -24 | nt
O=C(NNC(=S)Nc1ccccc1)c1ccc(O)cc1 | 15 | nt | 21 | nt
COC(=O)c1ccc(N2CCN(C)CC2)c(NC(=O)c2sc3ccccc3c2Cl)c1 | nt | nt | 17 | nt
SMILES | Biofilm kill mix | ROMK mod | Pf gamet viab | ROMK hit retest
CC1=NN(c2ccccc2)C(=O)/C1=C\c1cn(-c2ccccc2)nc1C | 4 | 0.47 | -5 | nt
O=C(CN1C(=O)CSc2ccccc21)N/N=C/c1ccco1 | 31 | 0.17 | -36 | nt
COc1ccc(N2CCN(CC(O)COc3ccc4c(c3)CCC4)CC2)cc1 (centres undefined) | nt | -4.5* | nt | 0.061*
C=C1C(=O)C=C2CN(C(=O)c3ccccc3)[C@@](Cc3ccc(F)cc3)(C(=O)OC)[C@@H]12 | -1 | -4.4* | nt | 0.05*
CCOc1ccc(C(=O)Nc2ccc(NC(=O)c3ccccc3)c(C)c2)cc1[N+](=O)[O-] | nt | nt | -5 | nt
CCOc1ccc2c(c1)/C(=N/N1C(=O)c3ccccc3C1=O)C(=O)N2 | 0 | nt | nt | nt
CCCNC(=S)Nc1cccc(C(F)(F)F)c1 | -4 | -0.57 | 2 | ?
COC(=O)COc1ccc(C2NC(=O)NC(c3ccccc3)=C2C(C)=O)cc1Br (centres undefined) | nt | nt | -38 | nt
CCCCC(=O)Nc1ccc(C(=O)N2CCC(C(=O)OCC)CC2)cc1 | nt | nt | 20 | nt
N#C/C(=C(/O)c1ccco1)c1nc2ccccc2s1 | 22 | nt | 5 | nt
O=C(NNC(=O)c1ccccc1O)c1ccco1 | 23 | 0.75 | nt | nt
CC(CN1CCN(C)CC1)OC(=O)c1cccc(Cl)c1 (centres undefined) | 16 | nt | 28 | nt
